Data from ChEMBL document CHEMBL4364270, “Structure-activity relationship studies on Bax activator SMBA1 for the treatment of ER-positive and triple-negative breast cancer” (Eur J Med Chem, 2019).
Active and inactive are the calls of the source. No cut-off for these calls is given here.

Columns and labels:
MDA-MB-231 [1] = assay: Inhibition of colony formation in triple negative human MDA-MB-231 cells at 1 uM supplemented with fresh medium containing compound every 72 hrs for 2 weeks by crystal violet staining based assay; format: functional, cell-based
Outline: (§1)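 Clonogenic assay: 800 cells per well seeded, treated after 24 h with 1 μM or DMSO vehicle, medium with compound renewed every 72 h for 2 weeks; PBS wash, 0.01% crystal violet 10 min, whole-well density digitally quantified; triplicate, one-way ANOVA, SD error bars.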

MDA-MB-231 [2] = assay: Antiproliferative activity against triple negative human MDA-MB-231 cells assessed as reduction in cell growth at 10 uM incubated for 48 hrs by MTT assay relative to control; format: functional; settings: MDA-MB-231, 48 h
Outline: (§2)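 MTT viability: MCF-7 and MDA-MB-231 seeded 1×10^4 cells/well, exposed to DMSO or 0.01-100 μM for 48 h; MTT (5 mg/mL in PBS) added 4 h, formazan dissolved in DMSO, OD 550 nm; quadruplicate wells; IC50 fitted for compounds giving >50% inhibition at 10 µM; at least three independent experiments.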

MDA-MB-231 [3] = assay: Induction of apoptosis in triple-negative human MDA-MB-231 cells assessed as upregulation of PARP1 cleavage incubated for 48 hrs by Western blot analysis; format: functional, cell-based
Outline: (§3)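 Western blot: cells harvested after treatment, lysates quantified by Bradford (BSA standard), 30 µg protein resolved by SDS-PAGE, transferred to PVDF, blocked in 5% nonfat milk, probed overnight with anti-PARP-1, anti-cleaved PARP-1 or anti-cyclin D1 (1:1,000) and β-actin loading control; ECL visualization.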

MCF7 [4] = assay: Inhibition of colony formation in ER-positive human MCF7 cells at 1 uM supplemented with fresh medium containing compound every 72 hrs for 2 weeks by crystal violet staining based assay; format: functional, cell-based; outline: as §1
MCF7 [5] = assay: Induction of apoptosis in ER-positive human MCF7 cells assessed as upregulation of caspase3 cleavage incubated for 48 hrs by Western blot analysis; format: functional, cell-based
MCF7 [6] = assay: Induction of apoptosis in ER-positive human MCF7 cells assessed as downregulation of cyclin D1 level incubated for 48 hrs by Western blot analysis; format: functional, cell-based; outline: as §3
MDA-MB-231 [7] = assay: Antitumor activity against triple-negative human MDA-MB-231 cells xenografted in mouse assessed as reduction in tumor growth at 2.5 mg/kg, ip administered once daily for 7 days; format: functional; settings: MDA-MB-231, ip, 168 h, read-out: GI
Outline: (§4)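 Female nude mice (6 weeks) given 2.5×10^6 MDA-MB-231 cells in PBS into third mammary fat pad, randomized into four groups; at 200 mm³ tumor volume dosed i.p. daily for 7 days in 50% DMSO/50% PEG vehicle; tumor volume (0.5×L×W²) and body weight measured daily; one-way ANOVA.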

MCF7 [8] = assay: Induction of apoptosis in ER-positive human MCF7 cells assessed as increase in total Bax protein level at 5 uM incubated upto 48 hrs by Western blot analysis; format: functional, cell-based
Outline: (§5)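 Western blot of MCF-7 (and MDA-MB-231 for cytosolic fractions) cells exposed to 5 μM over 0-48 h; 30 µg protein per lane on SDS-PAGE, PVDF transfer, 5% milk block, overnight primary antibodies (total Bax, p-Bax, active Bax 6A7, cytochrome C), ECL detection; cytosolic fraction used for cytochrome c and Bax.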

T47D [9] = assay: Antiproliferative activity against ER-positive human T47D cells assessed as reduction in cell growth at 1 uM incubated for 72 hrs by MTT assay relative to control; format: functional
Outline: (§6)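 MTT viability after 72 h exposure at indicated concentrations; cells seeded at 1×10^3 cells/well (T47D, MDA-MB-468, MCF-10A, MCF-7/ADR) in 96-well plates; quadruplicate wells, independently repeated three times; IC50 as mean ± SE of at least three experiments.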

MCF7 [10] = assay: Antiproliferative activity against ER-positive human MCF7 cells assessed as reduction in cell viability at 10 uM incubated for 48 hrs by MTT assay relative to control; format: functional; settings: MCF7, 48 h; outline: as §2
MDA-MB-231 [11] = assay: Antiproliferative activity against triple negative human MDA-MB-231 cells assessed as reduction in cell growth at 1 uM incubated for 48 hrs by MTT assay relative to control; format: functional; settings: MDA-MB-231, 48 h; outline: as §2
MDA-MB-231 [12] = assay: Antiproliferative activity against triple negative human MDA-MB-231 cells assessed as reduction in cell growth incubated for 48 hrs by MTT assay; format: functional, cell-based; settings: MDA-MB-231, 48 h; outline: as §2
MCF7 [13] = assay: Antiproliferative activity against ER-positive human MCF7 cells assessed as reduction in cell growth incubated for 48 hrs by MTT assay; format: functional, cell-based; settings: MCF7, 48 h; outline: as §2
MDA-MB-468 = assay: Antiproliferative activity against triple negative human MDA-MB-468 cells assessed as reduction in cell growth incubated for 72 hrs by MTT assay; format: functional, cell-based; settings: MDA-MB-468, 72 h; outline: as §6
[14] = molecular target: Apoptosis regulator BAX (Homo sapiens) (UniProt Q07812); assay: Activation of Bax in triple-negative human MDA-MB-231 cells assessed as increase in cytosolic cytochrome C level at 5 uM incubated for 48 hrs by Western blot analysis; format: cell-based; outline: as §5
[15] = Toxicity in mouse xenografted with triple-negative human MDA-MB-231 cells assessed as slight reduction in body weight at 2.5 mg/kg, ip administered once daily for 7 days; format: organism-based; settings: in vivo, 168 h; outline: as §4
MDA-MB-231 [16] = assay: Potency index, ratio of SMBA1 IC50 to compound IC50 for antiproliferative activity against triple negative human MDA-MB-231 cells assessed as reduction in cell growth incubated for 48 hrs by MTT assay; format: functional
[17] = molecular target: Apoptosis regulator BAX (Homo sapiens) (UniProt Q07812); assay: Activation of Bax in ER-positive human MCF7 cells assessed as increase in active Bax 6A7 isoform protein level at 5 uM incubated upto 48 hrs by Western blot analysis; format: cell-based; outline: as §5
MDA-MB-231 [18] = assay: Induction of apoptosis in triple negative human MDA-MB-231 cells assessed as appearance of concentrated dense granules at 5 to 10 uM incubated for 24 hrs by Hoechst 33342 staining based fluorescence microscopy; format: functional, cell-based
Outline: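 Cells on coverslips (2.5×10^5/well) treated with DMSO or 5 and 10 μM for 24 h, washed in binding buffer, stained 15 min with FITC-annexin V, ethidium homodimer III and Hoechst 33342, mounted and imaged by fluorescence microscopy (DAPI filter) from center and peripheral regions.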

T47D [19] = assay: Antiproliferative activity against ER-positive human T47D cells assessed as reduction in cell growth incubated for 72 hrs by MTT assay; format: functional, cell-based; outline: as §6
[20] = molecular target: Apoptosis regulator BAX (Homo sapiens) (UniProt Q07812); assay: Activation of Bax in ER-positive human MCF7 cells assessed as increase in cytosolic cytochrome C level at 5 uM incubated for 48 hrs by Western blot analysis; format: cell-based; outline: as §5
[21] = molecular target: Apoptosis regulator BAX (Homo sapiens) (UniProt Q07812); assay: Activation of Bax in ER-positive human MCF7 cells assessed as reduction in Bax phosphorylation at Ser184 at 5 uM incubated upto 48 hrs by Western blotting analysis; format: cell-based; settings: TDE = time-dependent effect; outline: as §5
MCF7 [22] = assay: Antiproliferative activity against adriamycin-resistant human MCF7 cells assessed as reduction in cell growth incubated for 72 hrs by MTT assay; format: functional, cell-based; outline: as §6
MDA-MB-231 [23] = assay: Induction of apoptosis in triple-negative human MDA-MB-231 cells assessed as decrease in cytosolic Bax level at 5 uM incubated for 48 hrs by Western blot analysis; format: functional, cell-based; outline: as §5
MCF7 [24] = assay: Potency index, ratio of IC50 of (E/Z)-2-(2-((2-nitro-9H-fluoren 9-ylidene)methyl)phenoxy)ethan-1-amine to IC50 of compound for antiproliferative activity against ER-positive human MCF7 cells assessed as reduction in cell growth incubated for 48 hrs by MTT assay; format: functional

Apoptosis regulator BAX (Homo sapiens), sequence (Q07812 whole entry, canonical isoform): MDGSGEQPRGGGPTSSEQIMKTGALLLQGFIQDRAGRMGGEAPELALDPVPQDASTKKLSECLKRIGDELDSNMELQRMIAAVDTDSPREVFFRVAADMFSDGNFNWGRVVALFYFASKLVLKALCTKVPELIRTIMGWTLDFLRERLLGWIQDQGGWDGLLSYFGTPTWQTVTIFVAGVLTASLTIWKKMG

NCCOc1ncccc1C=C1c2ccccc2-c2ccc([N+](=O)[O-])cc21
inhibition (MDA-MB-231 [1]): Active | inhibition at 10 µM (MDA-MB-231 [2]): > 50% | Activity (MDA-MB-231 [3]): Dose-dependent effect | inhibition (MCF7 [4]): Active | Activity (MCF7 [5]): Dose-dependent effect | Activity (MCF7 [6]): Dose-dependent effect | inhibition in vivo at 2.5 mg/kg (MDA-MB-231 [7]): 55% | Activity (MCF7 [8]): Active | inhibition at 1 µM (T47D [9]): > 50% | inhibition at 10 µM (MCF7 [10]): > 50% | inhibition at 1 µM (MDA-MB-231 [11]): > 50% | IC50 (MDA-MB-231 [12]): 0.07 µM | IC50 (MCF7 [13]): 0.06 µM | IC50 (MDA-MB-468): 1.61 µM | Activity [14]: Active | Activity [15]: Toxic | Ratio IC50 (MDA-MB-231 [16]): 80 - 130 | Activity [17]: Active | Activity (MDA-MB-231 [18]): Active | IC50 (T47D [19]): 1.2 µM | Activity [20]: Active | inhibition [21]: Tde | inhibition (MCF7 [22]): Dose-dependent effect | Activity (MDA-MB-231 [23]): Active | Ratio IC50 (MCF7 [24]): 40 - 60
